Most compounds without a hit are left out; they make up all but 3.5% or so of the library.
MrgX1 PAM – human MrgX1 positive allosteric modulation, primary screen | Q96LB2 | MrgX1-HEK293, Fluo-4 calcium flux, FDSS; hits give high values | B-score at 10 µM | 310,000 compounds, 0.63% hits;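 active = plate-corrected calcium response at least 3 library SD above typical, normal starting fluorescence, not activating the receptor alone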;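 also: compound read alongside a low EC10 to EC30 dose of BAM8-22 agonist; peak minus trough fluorescence over baseline measured at the second addition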
Target sequence (Q96LB2 whole entry, looked up): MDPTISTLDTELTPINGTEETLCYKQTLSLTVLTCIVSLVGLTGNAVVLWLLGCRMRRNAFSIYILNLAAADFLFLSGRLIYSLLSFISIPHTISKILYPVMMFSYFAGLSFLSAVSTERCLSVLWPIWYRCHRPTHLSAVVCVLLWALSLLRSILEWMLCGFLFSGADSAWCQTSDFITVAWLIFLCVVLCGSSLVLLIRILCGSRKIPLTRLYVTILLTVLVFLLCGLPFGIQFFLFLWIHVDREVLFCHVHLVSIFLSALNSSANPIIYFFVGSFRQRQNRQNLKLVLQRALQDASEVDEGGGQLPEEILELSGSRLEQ
MrgX1 ag – agonists of human MrgX1 receptor | 310,000 compounds, 0.44% hits | AID 588627 | B-score at 10 µM | MrgX1-HEK293 cells, Fluo-4 calcium fluorescence, agonist mode; hits give high values;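 active = calcium response B-score plate-corrected fluorescence ratio at least 3 library SD, with starting fluorescence B-score inside 5 SD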
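System – MrgX1-expressing HEK293 cells · Incubation – cells plated overnight, dye loaded 0.5 h 37 °C, 0.5 h room temperature · Technique – kinetic Fluo-4 NW fluorescence of intracellular calcium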
MrgX1 antagonist – antagonists of human MrgX1 receptor; Q96LB2; MRGX1-HEK293 calcium flux, Fluo-4, BAM8-22 antagonism; hits give low values; B-score at 10 µM; 310,000 compounds, 1.3% hits; AID 588676;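 active = calcium-response B-score plate-corrected more than 3 library SD below zero, starting fluorescence within 5 deviations, no agonist response on first addition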;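 also: peak minus trough fluorescence over baseline after final BAM8-22 challenge near maximal dose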
RGS4 act – RGS4 potentiation or activation; 310,000 compounds, 0.92% hits; B-score at 10 µM; HEK293 M3R/inducible RGS4, carbachol calcium flux Fluo4; hits give low values;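 active = B-score of the integrated calcium signal more than 4 SD below the library mean, with starting fluorescence not abnormally high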;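 also: negative B-score means reduced calcium response which marks RGS4 activation or potentiation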
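test system = M3R-expressing HEK293 line, RGS4 induced by doxycycline | probe or stimulus = carbachol at ECmax as muscarinic agonist stimulus | timing = dye loading 30 min 37 °C, buffer rest 30 min RT | signal = calcium dye Fluo4 fluorescence | evaluation = B score from integrated fluorescence ratio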
RGS4 block – inhibitors of human RGS4; P49798; 310,000 compounds, 0.45% hits; AID 463165; B-score at 10 µM; HEK293 M3R/RGS4 inducible, Fluo-4 calcium flux; hits give high values; triggered by carbachol at its EC20;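 active = B-score, a plate-corrected calcium signal, over three deviations above library mean, with baseline fluorescence within five deviations of library mean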;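 also: RGS4 expression induced by doxycycline in cells with stable M3 receptor; B-score is computed from the integrated fluorescence ratio over baseline after carbachol; higher B-score means a larger calcium signal and so more RGS4 inhibition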
Target sequence (P49798 whole entry, looked up): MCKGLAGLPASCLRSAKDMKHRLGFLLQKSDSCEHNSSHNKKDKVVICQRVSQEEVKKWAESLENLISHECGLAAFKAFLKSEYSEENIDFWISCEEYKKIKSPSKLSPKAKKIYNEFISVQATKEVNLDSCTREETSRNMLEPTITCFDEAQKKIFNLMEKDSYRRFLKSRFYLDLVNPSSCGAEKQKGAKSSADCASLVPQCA
RGS4 inh valid – validation of RGS4 inhibitors. shares compounds with RGS4 block. HEK293 M3R/RGS4, carbachol calcium Fluo-4 fluorescence; carbachol added at its EC20; 0 = buffer wells, 100 = carbachol control. calcium response, % at 10 µM. 1,700 compounds, 65% hits;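 active = duplicate-averaged calcium response above the buffer-only control mean plus 5 SD of those controls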;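 also: integrated fluorescence ratio F max minus min over baseline F0; higher response in RGS4-induced cells means RGS4 inhibition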
M3R Ca ctr – non-induced cell nonspecific activity of RGS4 inhibitors | HEK293 M3R non-induced, carbachol calcium Fluo-4; submaximal (EC20) carbachol stimulus; buffer wells 0%, carbachol control wells 100% | shares compounds with RGS4 block | activity (percent), % at 10 µM | AID 493000 | 1,900 compounds, 20% hits; call rule not given here;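 also: RGS4 induction absent so cells express M3R without RGS4; higher means more calcium signal and flags a non-specific hit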
M3R basal Ca ctr – second counter-screen for RGS4 inhibitors: non-induced cells without carbachol. shares compounds with RGS4 block. HEK293 M3R/RGS4 non-induced, Fluo-4 calcium, no carbachol; normalised: buffer wells 0%, carbachol wells 100%. calcium response (agonist-mode artifact), % at 10 µM. 1,900 compounds, 22% hits;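 active = duplicate-averaged calcium rise in uninduced cells above buffer wells' mean plus 5 SD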
Active calls of the source: *; i = inactive; · = no result shown.

SMILES	MrgX1 PAM	MrgX1 ag	MrgX1 antagonist	RGS4 act	RGS4 block	RGS4 inh valid	M3R Ca ctr	M3R basal Ca ctr
COc1ccc(C(C(=O)NC2CCCC2)N(C(=O)c2ccco2)c2ccc(OC)c(OC)c2)cc1 (centres undefined)	i	i	i	i	i	·	·	·
O=C(CN1C(=O)CCC1=O)Nc1nc(-c2ccc3ccccc3c2)cs1	i	i	i	i	8*	5.0%*	i	i
COc1ccc(-c2csc(Nc3ccc(S(=O)(=O)Nc4cc(OC)nc(OC)n4)cc3)n2)cc1	i	i	i	i	5.7*	18%*	i	i
COc1ccc(CCNC(=O)/C=C/c2ccc3ccccc3n2)cc1OC	i	i	i	i	13*	34%*	32%*	i
Cc1ccc(/C=C/C(=O)N2CC(C)CC(C)C2)o1 (centres undefined)	i	i	i	i	19*	31%*	i	i
CCOC(=O)COc1ccccc1/C=C\[N+](=O)[O-]	i	i	i	i	19*	70%*	i	11%*
COc1ccc(-c2nsc3c(N4CCN(C(=O)c5ccco5)CC4)ncnc23)cc1	i	i	i	i	i	i	i	i
CC(=O)c1cccc(NC(=O)Nc2ccc3c(c2)CCC3)c1	i	i	i	i	i	·	·	·
CCOC(=O)[C@@H]1[C@H]2COc3ccccc3[C@@H]2N2C(=O)N(c3ccc(Cl)cc3)C(=O)[C@]12C	i	i	i	i	i	i	i	i
CC(=O)c1cccc(NC(=O)CSc2ncc(C(=O)Nc3ccccc3)c(=O)n2C)c1	i	i	i	i	i	·	39%*	i
O=C1NC(c2ccccc2)=C(c2nc3ccccc3s2)C(c2ccc(O)cc2)N1 (centres undefined)	i	i	i	i	8.6*	8.5%*	i	8.0%*
CCOCCCNC(=O)CN1C(=O)COc2ccc(S(=O)(=O)N3CCC(C)CC3)cc21	i	i	i	i	i	i	i	i
COc1ccc(C(C(O)C(=O)c2c[nH]c3ccccc23)N2CCN(c3ccc(OC)cc3)CC2)cc1 (centres undefined)	i	i	i	i	i	·	·	·
O=C(CCN1Cc2ccccc2C1)c1ccc2c(c1)OCCO2	i	i	i	i	17*	95%*	i	23%*
COc1cccc(CNC(=O)CCC2CCCN(C(=O)c3cc4ccccc4o3)C2)c1 (centres undefined)	i	i	i	i	i	·	·	·
O=C(CN(C(=O)CNS(=O)(=O)c1ccc(F)cc1)c1ccccc1F)NCc1ccco1	i	i	i	i	4.9*	i	i	i
COc1cc(NC(=O)Nc2ccccc2)c(OC)cc1NC(=O)CN1CCCCC1	i	i	i	i	i	·	·	·
CCOC(=O)c1c(NC(=O)C(=O)N/N=C/c2ccc(O)c(OC)c2)sc2c1CCCCC2	i	i	i	i	12*	37%*	54%*	18%*
CCCCC1=CC2=C(c3ccco3)C(=O)C(C)(OC(=O)c3ccc(OC)cc3)C(=O)C2=CN1C1CCCC1 (centres undefined)	i	i	i	i	i	i	i	102%*
COc1cccc(NC(=O)c2ccc3c(O)c(S(=O)(=O)c4ccccc4)c(=O)[nH]c3c2)c1	i	i	i	i	i	·	·	·
CCOc1ccccc1NC(=O)c1cccc(NC(=O)CC(c2ccccc2)c2ccccc2)c1	i	i	i	i	11*	30%*	36%*	16%*
CC(=O)N1CCC(=NNc2ccnc3cc(Cl)ccc23)CC1	i	i	i	i	6.9*	28%*	i	i
Cc1ccc(/C=C/C(=O)NC2CCCCCCC2)o1	i	i	i	i	8.8*	22%*	i	i
Cc1ccc(Cn2cccc2/C=C2/C(=N)N3C=CSC3=NC2=O)cc1	i	i	i	i	i	i	i	i
COc1cc(/C=C2\COC/C(=C\c3cc(OC)c(OC)c(OC)c3)C2=O)cc(OC)c1OC	·	·	·	i	6.4*	20%*	i	i
SMILES	MrgX1 PAM	MrgX1 ag	MrgX1 antagonist	RGS4 act	RGS4 block	RGS4 inh valid	M3R Ca ctr	M3R basal Ca ctr
Nc1nc(Cl)cc(N2CCC(c3cc(-c4ccc(Cl)cc4Cl)n[nH]3)CC2)n1	i	i	i	i	7.3*	16%*	i	i
Cc1ccc(NS(=O)(=O)c2ccc(NC(=O)CN(c3cc([N+](=O)[O-])ccc3C)S(C)(=O)=O)cc2)c(C)c1	i	i	i	i	8.6*	23%*	i	i
N#Cc1c(-c2ccccc2)c(-c2ccccc2)nn(CC(=O)NNC(=O)Nc2ccc(Cl)cc2)c1=O	i	i	i	i	i	·	i	i
COc1ccc(C2CC(c3ccccc3)=NN2c2ccc(S(N)(=O)=O)cc2)cc1OC (centres undefined)	i	i	i	i	8.5*	53%*	66%*	i
N#CC1=C(N)Oc2c(O)cc3ccccc3c2C1c1ccsc1 (centres undefined)	i	i	i	i	14*	40%*	33%*	i
COc1ccc(C(C[N+](=O)[O-])c2c(-c3ccccc3)cc3ccccn23)cc1OC (centres undefined)	i	55*	i	i	13*	12%*	i	i
O=C(/C=C/c1ccc(NC(=O)c2ccccc2-c2ccccc2C(=O)O)cc1)c1ccccc1	i	i	i	i	28*	60%*	i	13%*
CCN(CC)S(=O)(=O)c1cccc(-c2n[nH]c(=S)n2/N=C/c2ccc(Br)cc2)c1	i	i	i	i	i	·	·	·
COc1ccc(Cc2nn3c(Cn4nnc5ccccc54)nnc3s2)cc1	i	i	i	i	i	·	·	·
CCC(=O)Nc1ccc(S(=O)(=O)N2CCc3ccccc32)cc1	i	i	i	i	i	·	·	·
Cc1ccc(-c2ccc(/C=N\NC(=O)C3C(=O)NCC3c3ccccc3)o2)cc1Cl (centres undefined)	i	i	i	i	i	·	i	i
CCOc1cccc(-c2c(C(=O)N/N=C/c3ccsc3)nnn2-c2nonc2N)c1	i	i	i	i	i	·	i	i
